Measurements reported in ChEMBL document CHEMBL3822416, “Design, Synthesis, and Structure-Activity Relationship Study of Novel Indole-2-carboxamide Derivatives as Anti-inflammatory Agents for the Treatment of Sepsis” (J Med Chem, 2016).
pIC50: −log10 of the molar value. The source made the active and inactive calls. No cut-off for these calls is given here.

How the values were obtained:
RAW264.7 [1] = assay: Inhibition of LPS-induced IL6 production in mouse RAW264.7 cells preincubated for 30 mins prior to LPS challenge measured after 24 hrs by ELISA; format: functional, cell-based; conditions: Mus musculus, RAW264.7; read-out: IC50
Outline: (§1)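 RAW 264.7 cells (ATCC) were grown in DMEM with 10% FBS and penicillin/streptomycin at 37 °C, 5% CO2. Cells were seeded at 400,000/well and incubated for 24 h, pretreated with compound for 30 min, then given 0.5 µg/mL LPS for 24 h. Medium TNF-α or IL-6 was measured by ELISA and normalized to total protein of viable cell pellets.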

RAW264.7 [2] = assay: Inhibition of LPS-induced TNF-alpha production in mouse RAW264.7 cells preincubated for 30 mins prior to LPS challenge measured after 24 hrs by ELISA; format: functional, cell-based; conditions: Mus musculus, RAW264.7; read-out: IC50; outline: as §1
Mus musculus [3] = organism: Mus musculus; assay: Acute toxicity in C57BL/6 mouse liver by hematoxylin and eosin staining-based histopathologiacal analysis; format: organism-based; conditions: in vivo
Mus musculus [4] = organism: Mus musculus; assay: Acute toxicity in C57BL/6 mouse kidney by hematoxylin and eosin staining-based histopathologiacal analysis; format: organism-based; conditions: in vivo
Mus musculus [5] = organism: Mus musculus; assay: Acute toxicity in C57BL/6 mouse heart by hematoxylin and eosin staining-based histopathologiacal analysis; format: organism-based; conditions: in vivo
Mus musculus [6] = assay: Toxicity in C57BL/6 mouse assessed as change in body weight at 20 mg/kg, iv administered for 7 days measured every 24 hrs of compound dosing relative to control; format: organism-based; conditions: in vivo
Mus musculus [7] = assay: Antiinflammatory activity in LPS-induced C57BL/6 mouse sepsis model assessed as inhibition of neutrophils infiltration in lung by measuring MPO activity at 10 mg/kg, iv administered 15 mins prior to LPS challenge measured after 6 hrs in presence of O-dianisidine dihydrochloride relative to control; format: functional, organism-based
Outline: (§2)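 Mice were given 10 mg/kg iv 15 min before 20 mg/kg LPS or without LPS; saline served as control, and animals were killed 6 h later. Lung supernatants were incubated with 0.01% H2O2 and O-dianisidine dihydrochloride 0.167 mg/mL for 30 min, with absorbance change at 460 nm. One unit degrades 1 µmol peroxide/min at 37 °C; values are expressed as units/g lung.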

Mus musculus [8] = assay: Decrease in MPO activity in C57BL/6 mouse lung at 10 mg/kg, iv after 6 hrs in presence of O-dianisidine dihydrochloride relative to control; format: ADME, organism-based; conditions: in vivo; outline: as §2
Mus musculus [9] = assay: Antiinflammatory activity in LPS-induced C57BL/6 mouse sepsis model assessed as suppression of TNF-alpha release in serum at 10 mg/kg, iv administered 15 mins prior to LPS challenge measured after 6 hrs relative to control; format: functional, organism-based
Outline: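 Male C57BL/6 mice, 18-22 g, were injected via tail vein with 10 mg/kg 15 min before 20 mg/kg LPS; controls received saline. Blood was taken with a heparinized syringe 6 h after LPS under anesthesia. Serum TNF-α was measured by ELISA (pg/mL).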

Mus musculus [10] = assay: Antiinflammatory activity in LPS-induced C57BL/6 mouse sepsis model assessed as reduction in airspace inflammation in lung at 10 mg/kg, iv administered 15 mins prior to LPS challenge measured after 6 hrs by hematoxylin and eosin staining; format: functional, organism-based
Outline: (§3)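 Male C57BL/6 mice (18-22 g), randomized into groups. Compound at 10 mg/kg was given by tail-vein injection 15 min before LPS 20 mg/kg; controls received saline. Animals were sacrificed 6 h after LPS. Lung was fixed in 4% paraformaldehyde, paraffin-embedded, cut at 5 µm and H&E stained. A pathologist, blinded, scored alveolar congestion, hemorrhage, neutrophil infiltration and alveolar wall thickness/hyaline membrane.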

Mus musculus [11] = assay: Antiinflammatory activity in LPS-induced C57BL/6 mouse sepsis model assessed as decrease in pulmonary lobule structural changes at 10 mg/kg, iv administered 15 mins prior to LPS challenge measured after 6 hrs by hematoxylin and eosin staining; format: functional, organism-based; outline: as §3
Mus musculus [12] = assay: Antiinflammatory activity in LPS-induced C57BL/6 mouse sepsis model assessed as inhibition of macrophage infiltration in lung at 10 mg/kg, iv administered 15 mins prior to LPS challenge measured after 6 hrs by F4/80 and hematoxylin-staining based microscopy; format: functional, organism-based
Outline: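 C57BL/6 males were dosed with 10 mg/kg iv (tail vein) 15 min before 20 mg/kg LPS and sacrificed 6 h later. Paraffin lung sections had antigen retrieval by pressure cooker in 10 mM citrate pH 6.5, then H2O2, 5% BSA block, anti-F4/80 overnight at 4 °C, HRP secondary, DAB and hematoxylin counterstain. The % F4/80-positive cells was counted in 10 random 200× fields per section.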

Mus musculus [13] = assay: Downregulation of TNF-alpha mRNA level in lung of LPS-induced C57BL/6 mouse sepsis model at 10 mg/kg, iv administered 15 mins prior to LPS challenge measured after 6 hrs by RT-qPCR analysis; format: functional, organism-based
Outline: (§4)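 Male C57BL/6 mice were given 10 mg/kg by tail-vein injection 15 min before 20 mg/kg LPS and killed after 6 h; lungs were harvested. RNA was extracted with TRIZOL and quantified by real-time quantitative PCR as relative mRNA amount.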

Mus musculus [14] = assay: Downregulation of IL-6 mRNA level in lung of LPS-induced C57BL/6 mouse sepsis model at 10 mg/kg, iv administered 15 mins prior to LPS challenge measured after 6 hrs by RT-qPCR analysis; format: functional, organism-based; outline: as §4
Mus musculus [15] = assay: Downregulation of IL-12 mRNA level in lung of LPS-induced C57BL/6 mouse sepsis model at 10 mg/kg, iv administered 15 mins prior to LPS challenge measured after 6 hrs by RT-qPCR analysis; format: functional, organism-based; outline: as §4
Mus musculus [16] = assay: Downregulation of IL-33 mRNA level in lung of LPS-induced C57BL/6 mouse sepsis model at 10 mg/kg, iv administered 15 mins prior to LPS challenge measured after 6 hrs by RT-qPCR analysis; format: functional, organism-based; outline: as §4
Mus musculus [17] = assay: Downregulation of IL-1beta mRNA level in lung of LPS-induced C57BL/6 mouse sepsis model at 10 mg/kg, iv administered 15 mins prior to LPS challenge measured after 6 hrs by RT-qPCR analysis; format: functional, organism-based; outline: as §4
Mus musculus [18] = assay: Downregulation of COX2 mRNA level in lung of LPS-induced C57BL/6 mouse sepsis model at 10 mg/kg, iv administered 15 mins prior to LPS challenge measured after 6 hrs by RT-qPCR analysis; format: functional, organism-based; outline: as §4

SMILES: CN1CCN(c2ccc(NC(=O)c3cc4cc(NC(=O)N(C)C)ccc4n3Cc3ccc(C(F)(F)F)cc3)cc2)CC1
- pIC50 (RAW264.7 [1]): 5.91
- pIC50 (RAW264.7 [2]): 5.57
- Activity (Mus musculus [3]): Non-toxic
- Activity (Mus musculus [4]): Non-toxic
- Activity (Mus musculus [5]): Non-toxic
- Activity (Mus musculus [6]): Non-toxic
- inhibition (Mus musculus [7]): Active
- Activity (Mus musculus [8]): Non-toxic
- Activity (Mus musculus [9]): Active
- Activity (Mus musculus [10]): Active
- Activity (Mus musculus [11]): Active
- inhibition (Mus musculus [12]): Active
- Activity (Mus musculus [13]): Active
- Activity (Mus musculus [14]): Active
- Activity (Mus musculus [15]): Active
- Activity (Mus musculus [16]): Active
- Activity (Mus musculus [17]): Active
- Activity (Mus musculus [18]): Active

SMILES: CN1CCN(c2ccc(NC(=O)c3cc4cc(NC(=O)c5ccco5)ccc4n3Cc3ccc(C(F)(F)F)cc3)cc2)CC1
- pIC50 (RAW264.7 [1]): 5.54
- pIC50 (RAW264.7 [2]): 5.58
- Activity (Mus musculus [3]): Non-toxic
- Activity (Mus musculus [4]): Non-toxic
- Activity (Mus musculus [5]): Non-toxic
- Activity (Mus musculus [6]): Non-toxic
- inhibition (Mus musculus [7]): Active
- Activity (Mus musculus [8]): Non-toxic
- Activity (Mus musculus [9]): Active
- Activity (Mus musculus [10]): Active
- Activity (Mus musculus [11]): Active
- inhibition (Mus musculus [12]): Active
- Activity (Mus musculus [13]): Active
- Activity (Mus musculus [14]): Active
- Activity (Mus musculus [15]): Active
- Activity (Mus musculus [16]): Active
- Activity (Mus musculus [17]): Active
- Activity (Mus musculus [18]): Active
